Laboratory results reported in ChEMBL document CHEMBL1155964, “Discovery of diarylpyridine derivatives as novel non-nucleoside HIV-1 reverse transcriptase inhibitors” (Bioorg Med Chem Lett, 2009).
pEC50: −log10 of the molar value.

What was measured:
[1] = system: MT2; assay: Cytotoxicity against human MT2 cells after 4 days by XTT assay; assay type: cell-based; details: mt2, 96 h
[2] = system: Human immunodeficiency virus 1; assay: Antiviral activity against HIV1 3B infected in human MT2 cells assessed as inhibition of viral replication by p24 antigen assay; assay type: functional, organism-based; details: Human immunodeficiency virus 1, 3B
Procedure, shortened: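 HIV-1 IIIB replication in MT-2 cells, read as p24 production by ELISA. […] Tested in triplicate; means ± SD.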

[3] = Selectivity index, ratio of CC50 for human MT2 cells to EC50 for HIV1 3B; assay type: toxicity, cell-based; details: read-out: Ratio CC50/EC50
Procedure, shortened: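 HIV-1 IIIB replication in MT-2 cells, measured by p24 ELISA to give the EC50. Cytotoxicity in uninfected MT-2 cells measured by XTT to give the CC50. Each run in triplicate and reported as means ± SD. SI = CC50/EC50.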

[4] = system: Human immunodeficiency virus 1; assay: Antiviral activity against HIV1 NL4-3 infected in human TZM-bl cells assessed as inhibition of viral replication; assay type: functional, organism-based; details: Human immunodeficiency virus 1, NL4-3, TZM-bl
Procedure, shortened: (§1)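 Tested in triplicate and reported as means ± SD. The RTMDR1 strain carries the RT mutations 74V, 41L, 106A and 215Y.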

[5] = system: Human immunodeficiency virus 1; assay: Antiviral activity against HIV1 RTMDR1 infected in human TZM-bl cells assessed as inhibition of viral replication; assay type: functional, organism-based; details: Human immunodeficiency virus 1, RTMDR1, TZM-bl; procedure, shortened: as §1
[6] = Cytotoxicity against human TZM-bl cells; assay type: cell-based
[7] = Selectivity index, ratio of CC50 for human TZM-bl cells to EC50 for HIV1 NL4-3; assay type: toxicity, cell-based; details: read-out: Ratio CC50/EC50
[8] = Selectivity index, ratio of CC50 for human TZM-bl cells to EC50 for HIV1 RTMDR1; assay type: toxicity, cell-based; details: read-out: Ratio CC50/EC50
[9] = system: Human immunodeficiency virus 1; assay: Antiviral activity against HIV1 3B infected in human MT4 cells assessed as inhibition of viral replication; assay type: functional, organism-based; details: Human immunodeficiency virus 1, 3B
[10] = Selectivity index, ratio of CC50 for human MT4 cells to EC50 for HIV1 3B

Row | SMILES | CC50 [1] [µM] | pEC50 [2] | selectivity ratio [3] | pEC50 [4] | pEC50 [5] | CC50 [6] [µM] | selectivity ratio [7] | selectivity ratio [8] | pEC50 [9] | selectivity ratio [10]
1 | Cc1cccc(C)c1Oc1ccc([N+](=O)[O-])c(Nc2ccc(C#N)cc2)n1 | 110 | 5.99 | 107 | 6.63 | 6.89 | > 55.6 | > 238 | > 433 | – | –
2 | C#Cc1cc(C)c(Oc2ccc([N+](=O)[O-])c(Nc3ccc(C#N)cc3)n2)c(C)c1 | 174 | 6.17 | 256 | 6.95 | 6.67 | > 52.1 | > 469 | > 242 | – | –
3 | Cc1cccc(C)c1Oc1ccc(N)c(Nc2ccc(C#N)cc2)n1 | 29.9 | 6.24 | 52 | 8.40 | 8.42 | 8.14 | 2020 | 2150 | – | –
4 | Cc1cc(C#CC(C)(C)O)cc(C)c1Oc1ccc(N)c(Nc2ccc(C#N)cc2)n1 | 3.54 | 5.80 | 2 | 6.62 | 6.27 | 8.73 | 36 | 16 | – | –
5 | Cc1cc(C)c(Oc2ccc(N)c(Nc3ccc(C#N)cc3)n2)c(C)c1 | 10.6 | 7.24 | 182 | 8.78 | 8.92 | 18.6 | 11200 | 15500 | – | –
6 | Cc1cc(C)c(Oc2ccc([N+](=O)[O-])c(Nc3ccc(C#N)cc3)n2)c(C)c1 | 503 | 6.93 | 4260 | 7.64 | 7.26 | > 53.5 | > 2340 | > 969 | – | –
7 | Cc1cc(C#CC(C)(C)O)cc(C)c1Oc1ccc([N+](=O)[O-])c(Nc2ccc(C#N)cc2)n1 | 8.91 | 4.63 | < 1 | 4.38 | 4.59 | > 45.2 | > 1.09 | > 1.78 | – | –
8 | C#Cc1cc(C)c(Oc2ccc(N)c(Nc3ccc(C#N)cc3)n2)c(C)c1 | 8.25 | 6.37 | 20 | 8.17 | 8.04 | 9.94 | 1480 | 1100 | – | –
9 | Cc1cc(I)cc(C)c1Oc1ccc(N)c(Nc2ccc(C#N)cc2)n1 | 23.5 | 7.10 | 297 | 8.12 | 8.29 | 16.7 | 2200 | 3260 | – | –
10 | Cc1cc(C#N)cc(C)c1Oc1ccc(N)c(Nc2ccc(C#N)cc2)n1 | 31.8 | 8.85 | 22700 | 9.17 | 9.02 | 8.98 | 13200 | 9350 | – | –
11 | Cc1cc(I)cc(C)c1Oc1ccc([N+](=O)[O-])c(Nc2ccc(C#N)cc2)n1 | 148 | 5.61 | 61 | 7.21 | 7.03 | > 41.1 | > 675 | > 436 | – | –
12 | Cc1cc(C#N)cc(C)c1Oc1ccc([N+](=O)[O-])c(Nc2ccc(C#N)cc2)n1 | 50.1 | 6.87 | 371 | 7.66 | 7.68 | > 52 | > 2350 | > 2460 | – | –
13 | Cc1cc(CO)cc(C)c1Oc1ccc(N)c(Nc2ccc(C#N)cc2)n1 | 2.19 | 8.22 | 391 | 7.96 | 7.60 | 9.34 | 857 | 372 | – | –
14 | Cc1cc(CO)cc(C)c1Oc1ccc([N+](=O)[O-])c(Nc2ccc(C#N)cc2)n1 | 116 | 6.72 | 603 | 6.32 | 6.06 | > 51.3 | > 108 | > 58 | – | –
15 | Cc1cc(C)c(Nc2ccnc(Nc3ccc(C#N)cc3)n2)c(C)c1 [DAPIVIRINE] | – | – | – | 9.21 | 9.53 | > 0.304 | > 490 | > 1020 | – | –
16 | Cc1cc(C#N)cc(C)c1Oc1nc(Nc2ccc(C#N)cc2)nc(N)c1Br [ETRAVIRINE] | – | – | – | – | – | – | – | – | 8.80 | 63100
